Results from ChEMBL document CHEMBL5058577, “EUbOPEN Chemogenomics Library 2 (Multiplex)” (2022).

Test system: U2OS
Assay: Multiplex assay against U2OS
Type: toxicity, cell-based
Conditions: human
Outline: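 Cells stained live at seeding with Hoechst33342, BioTracker Green Microtubule Cytoskeleton Dye, MitoTracker Red and Annexin V Alexa Fluor 680 were imaged on a CQ1 microscope at 37°C and 5% CO2 after compound addition. Their classification by CellPathfinder machine-learning gating ran from Hoechst high-intensity objects versus normal cells, to healthy, pyknosed or fragmented nuclei among normal cells, to mitotic or apoptotic among pyknosed cells. Tubulin, mitochondrial-mass and membrane-permeability phenotypes are per cents of healthy-nucleus cells.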

[1] = 12 h, 1 µM, compound concentration 1 uM, replicate 1
[2] = 12 h, 1 µM, compound concentration 1 uM, replicate 2
[3] = 12 h, 10 µM, compound concentration 10 uM, replicate 1
[4] = 12 h, 10 µM, compound concentration 10 uM, replicate 2
[5] = 24 h, 1 µM, compound concentration 1 uM, replicate 1
[6] = 24 h, 1 µM, compound concentration 1 uM, replicate 2
[7] = 24 h, 10 µM, compound concentration 10 uM, replicate 1
[8] = 24 h, 10 µM, compound concentration 10 uM, replicate 2
[9] = 48 h, 1 µM, compound concentration 1 uM, replicate 1
[10] = 48 h, 1 µM, compound concentration 1 uM, replicate 2
[11] = 48 h, 10 µM, compound concentration 10 uM, replicate 1
[12] = 48 h, 10 µM, compound concentration 10 uM, replicate 2

## Cc1ccc(C(C)(O)c2nc3ccccc3s2)c(C)c1 (configuration not stated)
[1]
  Population Apoptotic (%): 86%
  Population Fragmented Nuclei (%): 19%
  Population Healthy Nuclei (%): 70%
  Population Hoechst High Intensity Objects (%): 3%
  Population Membrane Permeable-Phenotype (%): 4%
  Population Mitochondria Different-Phenotype (%): 1%
  Population Mitotic Cells (%): 13%
  Population Normal (%): 96%
  Population Pyknosed Nuclei (%): 9%
  Population Tubulin-Different-Phenotype (%): 2%
  Total Cell Count: 249
[2]
  Population Apoptotic (%): 100%
  Population Fragmented Nuclei (%): 17%
  Population Healthy Nuclei (%): 78%
  Population Hoechst High Intensity Objects (%): 0%
  Population Membrane Permeable-Phenotype (%): 9%
  Population Mitochondria Different-Phenotype (%): 4%
  Population Mitotic Cells (%): 0%
  Population Normal (%): 99%
  Population Pyknosed Nuclei (%): 3%
  Population Tubulin-Different-Phenotype (%): 5%
  Total Cell Count: 141
[3]
  Population Apoptotic (%): 100%
  Population Fragmented Nuclei (%): 25%
  Population Healthy Nuclei (%): 67%
  Population Hoechst High Intensity Objects (%): 2%
  Population Membrane Permeable-Phenotype (%): 9%
  Population Mitochondria Different-Phenotype (%): 3%
  Population Mitotic Cells (%): 0%
  Population Normal (%): 97%
  Population Pyknosed Nuclei (%): 6%
  Population Tubulin-Different-Phenotype (%): 3%
  Total Cell Count: 234
[4]
  Population Apoptotic (%): 66%
  Population Fragmented Nuclei (%): 18%
  Population Healthy Nuclei (%): 77%
  Population Hoechst High Intensity Objects (%): 4%
  Population Membrane Permeable-Phenotype (%): 3%
  Population Mitochondria Different-Phenotype (%): 1%
  Population Mitotic Cells (%): 33%
  Population Normal (%): 95%
  Population Pyknosed Nuclei (%): 3%
  Population Tubulin-Different-Phenotype (%): 1%
  Total Cell Count: 89
[5]
  Population Apoptotic (%): 92%
  Population Fragmented Nuclei (%): 22%
  Population Healthy Nuclei (%): 69%
  Population Hoechst High Intensity Objects (%): 1%
  Population Membrane Permeable-Phenotype (%): 4%
  Population Mitochondria Different-Phenotype (%): 0%
  Population Mitotic Cells (%): 7%
  Population Normal (%): 98%
  Population Pyknosed Nuclei (%): 8%
  Population Tubulin-Different-Phenotype (%): 3%
  Total Cell Count: 327
[6]
  Population Apoptotic (%): 90%
  Population Fragmented Nuclei (%): 13%
  Population Healthy Nuclei (%): 80%
  Population Hoechst High Intensity Objects (%): 0%
  Population Membrane Permeable-Phenotype (%): 6%
  Population Mitochondria Different-Phenotype (%): 3%
  Population Mitotic Cells (%): 10%
  Population Normal (%): 99%
  Population Pyknosed Nuclei (%): 6%
  Population Tubulin-Different-Phenotype (%): 4%
  Total Cell Count: 159
[7]
  Population Apoptotic (%): 88%
  Population Fragmented Nuclei (%): 22%
  Population Healthy Nuclei (%): 71%
  Population Hoechst High Intensity Objects (%): 1%
  Population Membrane Permeable-Phenotype (%): 5%
  Population Mitochondria Different-Phenotype (%): 3%
  Population Mitotic Cells (%): 11%
  Population Normal (%): 98%
  Population Pyknosed Nuclei (%): 6%
  Population Tubulin-Different-Phenotype (%): 3%
  Total Cell Count: 272
[8]
  Population Apoptotic (%): 75%
  Population Fragmented Nuclei (%): 16%
  Population Healthy Nuclei (%): 75%
  Population Hoechst High Intensity Objects (%): 4%
  Population Membrane Permeable-Phenotype (%): 3%
  Population Mitochondria Different-Phenotype (%): 1%
  Population Mitotic Cells (%): 25%
  Population Normal (%): 95%
  Population Pyknosed Nuclei (%): 7%
  Total Cell Count: 113
[9]
  Population Apoptotic (%): 88%
  Population Fragmented Nuclei (%): 16%
  Population Healthy Nuclei (%): 74%
  Population Hoechst High Intensity Objects (%): 2%
  Population Membrane Permeable-Phenotype (%): 5%
  Population Mitochondria Different-Phenotype (%): 2%
  Population Mitotic Cells (%): 11%
  Population Normal (%): 97%
  Population Pyknosed Nuclei (%): 9%
  Population Tubulin-Different-Phenotype (%): 2%
  Total Cell Count: 442
[10]
  Population Apoptotic (%): 94%
  Population Fragmented Nuclei (%): 15%
  Population Healthy Nuclei (%): 76%
  Population Hoechst High Intensity Objects (%): 3%
  Population Membrane Permeable-Phenotype (%): 6%
  Population Mitochondria Different-Phenotype (%): 3%
  Population Mitotic Cells (%): 5%
  Population Normal (%): 96%
  Population Pyknosed Nuclei (%): 8%
  Population Tubulin-Different-Phenotype (%): 5%
  Total Cell Count: 215
[11]
  Population Apoptotic (%): 96%
  Population Fragmented Nuclei (%): 23%
  Population Healthy Nuclei (%): 69%
  Population Hoechst High Intensity Objects (%): 2%
  Population Membrane Permeable-Phenotype (%): 6%
  Population Mitochondria Different-Phenotype (%): 1%
  Population Mitotic Cells (%): 3%
  Population Normal (%): 97%
  Population Pyknosed Nuclei (%): 7%
  Population Tubulin-Different-Phenotype (%): 4%
  Total Cell Count: 365
[12]
  Population Apoptotic (%): 85%
  Population Fragmented Nuclei (%): 11%
  Population Healthy Nuclei (%): 83%
  Population Hoechst High Intensity Objects (%): 5%
  Population Membrane Permeable-Phenotype (%): 5%
  Population Mitotic Cells (%): 14%
  Population Normal (%): 94%
  Population Pyknosed Nuclei (%): 5%
  Total Cell Count: 147

## CN1CCN(c2nc3cc(C(F)(F)F)ccc3n3cccc23)CC1.O=C(O)/C=C\C(=O)O.O=C(O)/C=C\C(=O)O
[1]
  Population Apoptotic (%): 77%
  Population Fragmented Nuclei (%): 17%
  Population Healthy Nuclei (%): 75%
  Population Hoechst High Intensity Objects (%): 1%
  Population Membrane Permeable-Phenotype (%): 4%
  Population Mitochondria Different-Phenotype (%): 0%
  Population Mitotic Cells (%): 22%
  Population Normal (%): 98%
  Population Pyknosed Nuclei (%): 6%
  Population Tubulin-Different-Phenotype (%): 1%
  Total Cell Count: 266
[2]
  Population Apoptotic (%): 100%
  Population Fragmented Nuclei (%): 18%
  Population Healthy Nuclei (%): 73%
  Population Hoechst High Intensity Objects (%): 0%
  Population Membrane Permeable-Phenotype (%): 8%
  Population Mitochondria Different-Phenotype (%): 2%
  Population Mitotic Cells (%): 0%
  Population Normal (%): 99%
  Population Pyknosed Nuclei (%): 8%
  Population Tubulin-Different-Phenotype (%): 3%
  Total Cell Count: 111
[3]
  Population Apoptotic (%): 66%
  Population Fragmented Nuclei (%): 31%
  Population Healthy Nuclei (%): 53%
  Population Hoechst High Intensity Objects (%): 1%
  Population Membrane Permeable-Phenotype (%): 18%
  Population Mitochondria Different-Phenotype (%): 45%
  Population Mitotic Cells (%): 33%
  Population Normal (%): 98%
  Population Pyknosed Nuclei (%): 15%
  Population Tubulin-Different-Phenotype (%): 19%
  Total Cell Count: 218
[4]
  Population Apoptotic (%): 88%
  Population Fragmented Nuclei (%): 25%
  Population Healthy Nuclei (%): 68%
  Population Hoechst High Intensity Objects (%): 2%
  Population Membrane Permeable-Phenotype (%): 13%
  Population Mitochondria Different-Phenotype (%): 41%
  Population Mitotic Cells (%): 11%
  Population Normal (%): 97%
  Population Pyknosed Nuclei (%): 6%
  Population Tubulin-Different-Phenotype (%): 21%
  Total Cell Count: 135
[5]
  Population Apoptotic (%): 85%
  Population Fragmented Nuclei (%): 17%
  Population Healthy Nuclei (%): 73%
  Population Hoechst High Intensity Objects (%): 2%
  Population Membrane Permeable-Phenotype (%): 5%
  Population Mitochondria Different-Phenotype (%): 1%
  Population Mitotic Cells (%): 14%
  Population Normal (%): 97%
  Population Pyknosed Nuclei (%): 9%
  Population Tubulin-Different-Phenotype (%): 3%
  Total Cell Count: 300
[6]
  Population Apoptotic (%): 92%
  Population Fragmented Nuclei (%): 13%
  Population Healthy Nuclei (%): 77%
  Population Hoechst High Intensity Objects (%): 0%
  Population Membrane Permeable-Phenotype (%): 8%
  Population Mitochondria Different-Phenotype (%): 4%
  Population Mitotic Cells (%): 7%
  Population Normal (%): 99%
  Population Tubulin-Different-Phenotype (%): 4%
  Total Cell Count: 136
[7]
  Population Apoptotic (%): 76%
  Population Fragmented Nuclei (%): 31%
  Population Healthy Nuclei (%): 57%
  Population Hoechst High Intensity Objects (%): 3%
  Population Membrane Permeable-Phenotype (%): 16%
  Population Mitochondria Different-Phenotype (%): 41%
  Population Mitotic Cells (%): 24%
  Population Normal (%): 96%
  Population Pyknosed Nuclei (%): 10%
  Population Tubulin-Different-Phenotype (%): 14%
  Total Cell Count: 244
[8]
  Population Apoptotic (%): 78%
  Population Fragmented Nuclei (%): 19%
  Population Healthy Nuclei (%): 71%
  Population Membrane Permeable-Phenotype (%): 17%
  Population Mitochondria Different-Phenotype (%): 36%
  Population Mitotic Cells (%): 21%
  Population Pyknosed Nuclei (%): 9%
  Population Tubulin-Different-Phenotype (%): 16%
  Total Cell Count: 156
[9]
  Population Apoptotic (%): 87%
  Population Fragmented Nuclei (%): 14%
  Population Healthy Nuclei (%): 77%
  Population Hoechst High Intensity Objects (%): 2%
  Population Membrane Permeable-Phenotype (%): 4%
  Population Mitochondria Different-Phenotype (%): 0%
  Population Mitotic Cells (%): 12%
  Population Normal (%): 97%
  Population Pyknosed Nuclei (%): 7%
  Population Tubulin-Different-Phenotype (%): 2%
  Total Cell Count: 447
[10]
  Population Apoptotic (%): 85%
  Population Fragmented Nuclei (%): 17%
  Population Healthy Nuclei (%): 75%
  Population Hoechst High Intensity Objects (%): 1%
  Population Membrane Permeable-Phenotype (%): 6%
  Population Mitochondria Different-Phenotype (%): 5%
  Population Mitotic Cells (%): 14%
  Population Normal (%): 98%
  Population Tubulin-Different-Phenotype (%): 3%
  Total Cell Count: 187
[11]
  Population Apoptotic (%): 78%
  Population Fragmented Nuclei (%): 31%
  Population Healthy Nuclei (%): 52%
  Population Hoechst High Intensity Objects (%): 4%
  Population Membrane Permeable-Phenotype (%): 16%
  Population Mitochondria Different-Phenotype (%): 17%
  Population Mitotic Cells (%): 21%
  Population Normal (%): 95%
  Population Pyknosed Nuclei (%): 16%
  Population Tubulin-Different-Phenotype (%): 12%
  Total Cell Count: 299
[12]
  Population Apoptotic (%): 81%
  Population Fragmented Nuclei (%): 21%
  Population Healthy Nuclei (%): 67%
  Population Hoechst High Intensity Objects (%): 3%
  Population Membrane Permeable-Phenotype (%): 10%
  Population Mitochondria Different-Phenotype (%): 16%
  Population Mitotic Cells (%): 18%
  Population Normal (%): 96%
  Population Pyknosed Nuclei (%): 11%
  Population Tubulin-Different-Phenotype (%): 9%
  Total Cell Count: 202
